This is a sample that favours compounds with a hit; in the whole collection about 2.7% have one here.
V1R ag counter = agonists of human V1a receptor, primary screen, counter-screen for OXTR agonist project, fluorescence, CHO-V1R cells. Vasopressin V1a receptor (Homo sapiens), P37288. Fluo-8 calcium fluorescence, agonist mode; 0% DMSO, 100% 3 nM vasopressin. activation, % at 3 µM. 0.25% of 320,000 active. AID 2797, 2010;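 active means activation above the mean activation of all tested compounds plus 3 SD, per screening run, cut at about 20% in these data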;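 further: signal is peak over basal fluorescence ratio across a 100 second FLIPR read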
CHO parental Ca = ATP-evoked calcium signal inhibitors, parental CHO, primary screen, counter-screen for OX1R antagonist project, cell-based, fluorescence, Fluo-8 calcium dye. inhibition, % at 5.6 µM. parental CHO-K1, ATP-induced calcium, Fluo-8 fluorescence. 0.63% of 330,000 active. AID 463079, 2010;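 active means inhibition above that plate's mean sample inhibition plus 3 SD, cut at about 26% in these data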;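 further: 0% = ATP-challenged DMSO wells and 100% = DMSO wells without ATP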
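test system = CHO parental line | reagent = ATP stimulus | measured by = intracellular calcium via Fluo-8 no-wash fluorescent dye | control set = ATP and no-ATP DMSO wells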
OX1R antag-1 = antagonists of human orexin 1 receptor (OX1R) | Orexin/Hypocretin receptor type 1 (Homo sapiens), O43613 | OX1R-expressing cells, FRET antagonist read-out | inhibition, % at 6.6 µM | 1.8% of 330,000 active; in the data active means inhibition mostly above about 38%, no sharp cut-off; inactive means mostly below about 40%;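 further: 0% = agonist challenge alone and 100% = reference antagonist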
Target sequence (O43613 whole entry, looked up): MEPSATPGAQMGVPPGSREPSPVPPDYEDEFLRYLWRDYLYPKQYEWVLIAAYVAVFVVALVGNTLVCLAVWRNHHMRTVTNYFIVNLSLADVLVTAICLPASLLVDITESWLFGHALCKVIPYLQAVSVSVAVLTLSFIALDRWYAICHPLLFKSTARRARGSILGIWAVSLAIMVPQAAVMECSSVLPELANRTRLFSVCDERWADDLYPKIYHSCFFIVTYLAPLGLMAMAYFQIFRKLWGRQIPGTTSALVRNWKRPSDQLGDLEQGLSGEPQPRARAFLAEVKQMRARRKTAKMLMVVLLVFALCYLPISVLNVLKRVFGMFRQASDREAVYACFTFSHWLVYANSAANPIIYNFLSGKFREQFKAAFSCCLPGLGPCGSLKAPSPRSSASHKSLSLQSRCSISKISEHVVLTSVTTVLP
OXTR agonist = human OXTR agonists, primary screen, fluorescence, CHO-OTR cells, Fluo-8 calcium; AID 2435, 2010; Fluo-8 calcium fluorescence; normalized: DMSO 0%, oxytocin 100%; activation, % at 3 µM; 0.32% of 320,000 active;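 active means activation above the mean of all tested compounds plus 3 SD, cutoff set per screening run, cut at about 20% in these data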;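 further: peak over basal fluorescence ratio from a 100 s FLIPR kinetic read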
OX1R antag-2 = OX1R (HCRTR1) antagonists, primary screen, fluorescence, CHO/OX1R cells, Fluo-8 calcium, orexin A; Orexin/Hypocretin receptor type 1 (Homo sapiens), O43613; Fluo-8 calcium fluorescence; inhibition, % at 5 µM; 0.43% of 330,000 active;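 active means inhibition above its plate's threshold, mean inhibition of all tested compounds on the plate plus 3 SD, cut at about 37% in these data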;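 further: 0% = orexin A challenge wells and 100% = SB-334867-A antagonist wells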
OXTR potentiator = human OXTR potentiators, primary screen, fluorescence, CHO-OTR cells, Fluo-8 calcium | Oxytocin receptor (Homo sapiens), P30559 | Fluo-8 calcium fluorescence, potentiator mode; 0% = oxytocin EC15, 100% = EC100 | activation, % at 3 µM | 0.061% of 320,000 active | AID 2445, 2010;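 active means activation above that plate's cutoff, the mean activation of tested compounds plus 3 SD, cut at about 6.6% in these data, passing the limit was not always enough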;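 further: 100% uses oxytocin at 75 nM as the full agonist control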
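Measured by – Fluo-8 calcium dye fluorescence · Test system – human OTR in CHO cells · Dosing – one concentration, 3.0 µM compound · Controls – EC15 oxytocin alone as 0%, 75 nM oxytocin as 100% · Evaluation – normalized max/min fluorescence ratio, % activation · Timing – 6 min pre-incubation, 100 s read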
OX1R HTRF conf = OX1R (HCRTR1) antagonists, confirmation, cell-based, HTRF. shares compounds with OX1R antag-1. 49% of 1,800 active. OX1R-expressing cells, HTRF antagonist assay. AID 492964, 2010. inhibition, % at 6.6 µM; in the data active means inhibition above about 55%;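 further: CHO cells expressing OX1R stimulated with orexin A at about EC80; 0% = agonist challenge alone and 100% = reference antagonist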
CHO-K1 HTRF cnt = signal inhibition in parental CHO-K1 cells, counter-screen for OX1R antagonist project, cell-based, HTRF; shares compounds with OX1R antag-1; HTRF counterscreen; inhibition, % at 6.6 µM; 48% of 1,800 active; AID 493232, 2011; in the data active means inhibition above about 17%;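 further: 0% = agonist challenge with vehicle and 100% = vehicle alone without agonist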
* = called active by the depositor.

How did CCN(CC)CCn1c2ccccc2c2n[nH]c(=S)nc21 do in these assays?
V1R ag counter: -0.1; CHO parental Ca: -13.9; OX1R antag-1: 20.3; OXTR agonist: -1.2; OX1R antag-2: -20.2; OXTR potentiator: -0.7

How did O=c1[nH]c(=O)c2nc(-c3ccc(Cl)cc3)cnc2[nH]1 do in these assays?
V1R ag counter: -1.1; CHO parental Ca: -6.4; OX1R antag-1: 77.5*; OXTR agonist: -2.1; OX1R antag-2: -5.0; OXTR potentiator: -12.4; OX1R HTRF conf: 51.5; CHO-K1 HTRF cnt: 68.4*

Results for Cc1ccc(S(=O)(=O)Nc2ccc(N3CCCCC3)cc2)cc1 ?
V1R ag counter: 1.8; CHO parental Ca: -9.5; OX1R antag-1: 9.6; OXTR agonist: -0.5; OX1R antag-2: -5.1; OXTR potentiator: -6.9

What do the screens show for `CN(CC(=O)NCc1ccc(F)cc1)S(=O)(=O)c1cccc2nsnc12`?
V1R ag counter: -0.3; CHO parental Ca: -9.9; OX1R antag-1: 57.9; OXTR agonist: -1.1; OX1R antag-2: -15.7; OXTR potentiator: -16.0

What do the screens show for `CC(C)(C)OC(=O)N/N=C\c1ccc([N+](=O)[O-])s1`?
V1R ag counter: 0.5; CHO parental Ca: -2.9; OX1R antag-1: 88.3*; OXTR agonist: 0.1; OX1R antag-2: -12.2; OXTR potentiator: 4.1; OX1R HTRF conf: 38.4; CHO-K1 HTRF cnt: 44.3*

How did COC(=O)c1c(NC(=O)c2ccccc2)sc(C(N)=O)c1C do in these assays?
V1R ag counter: -0.3; CHO parental Ca: -0.8; OX1R antag-1: 94.9*; OXTR agonist: 0.5; OX1R antag-2: -1.7; OXTR potentiator: -1.0; OX1R HTRF conf: 31.6; CHO-K1 HTRF cnt: -0.6

Results for O=C(NN1C(=O)/C(=C/c2ccc(O)c([N+](=O)[O-])c2)SC1=S)c1ccccc1Cl ?
V1R ag counter: 6.6; CHO parental Ca: -15.4; OX1R antag-1: 112.3*; OXTR agonist: 5.4; OX1R antag-2: -29.3; OXTR potentiator: -9.1; OX1R HTRF conf: 55.4*; CHO-K1 HTRF cnt: 17.3*

What do the screens show for `COCc1c(C(=O)Nc2cccc(S(=O)(=O)N3CCCCC3)c2)oc2ccccc12`?
V1R ag counter: 1.6; CHO parental Ca: -8.1; OX1R antag-1: 19.4; OXTR agonist: 0.8; OX1R antag-2: -8.0; OXTR potentiator: -4.5

What do the screens show for `O=C(CCNC(=O)c1ccccc1Cl)NCCc1ccc(C(F)(F)F)cc1`?
V1R ag counter: 1.9; CHO parental Ca: -15.2; OX1R antag-1: 13.9; OXTR agonist: 1.5; OX1R antag-2: -19.2; OXTR potentiator: -7.0

What do the screens show for `O=C(c1ccc([N+](=O)[O-])cc1[N+](=O)[O-])N1CCCC1`?
V1R ag counter: 0.4; CHO parental Ca: 0.6; OX1R antag-1: 111.9*; OXTR agonist: 0.1; OX1R antag-2: -14.9; OXTR potentiator: -6.7; OX1R HTRF conf: 41.0; CHO-K1 HTRF cnt: 45.9*

Results for COCCCNC(=O)CN(c1cc(Cl)ccc1OC)S(=O)(=O)c1ccc(C)c([N+](=O)[O-])c1 ?
V1R ag counter: 0.0; CHO parental Ca: -25.5; OX1R antag-1: 78.9*; OXTR agonist: 0.2; OX1R antag-2: 8.7; OXTR potentiator: -3.7; OX1R HTRF conf: 59.4*; CHO-K1 HTRF cnt: 5.7

How did CC1CCN(S(=O)(=O)CCNC(=O)c2ccc3c(c2)OCO3)CC1 do in these assays?
V1R ag counter: -0.4; CHO parental Ca: -16.1; OX1R antag-1: 6.1; OXTR agonist: -0.6; OX1R antag-2: -7.8; OXTR potentiator: 3.1

What do the screens show for `CC(=O)N(C)c1ccc(OCC(O)Cn2c(C)nc3ccccc32)cc1` (configuration not stated)?
V1R ag counter: 2.0; CHO parental Ca: -7.4; OX1R antag-1: 6.2; OXTR agonist: 0.4; OX1R antag-2: -3.9; OXTR potentiator: -0.4

Results for CCN1C(=O)c2ccc(C(=O)Nc3nccs3)cc2C1=O ?
V1R ag counter: 1.1; CHO parental Ca: -23.1; OX1R antag-1: 89.6*; OXTR agonist: 1.4; OX1R antag-2: -13.0; OXTR potentiator: -0.1; OX1R HTRF conf: 28.8; CHO-K1 HTRF cnt: 29.1*

What do the screens show for `COc1ccc(CNC(=O)c2c(C)oc3c2C(=O)c2ccccc2C3=O)cc1`?
V1R ag counter: 0.5; CHO parental Ca: 8.0; OX1R antag-1: 29.9; OXTR agonist: 0.0; OX1R antag-2: 5.2; OXTR potentiator: -1.3

What do the screens show for `CCN=C(N/N=C/c1ccc([N+](=O)[O-])cc1)SC`?
V1R ag counter: -0.1; CHO parental Ca: 5.3; OX1R antag-1: 88.4*; OXTR agonist: 0.4; OX1R antag-2: -25.6; OXTR potentiator: -8.1; OX1R HTRF conf: 36.9; CHO-K1 HTRF cnt: 51.2*

How did CCOC(=O)c1ccc2nc(NC(=O)C(C)C)sc2c1 do in these assays?
V1R ag counter: -1.4; CHO parental Ca: -13.8; OX1R antag-1: 14.3; OXTR agonist: -1.3; OX1R antag-2: -21.0; OXTR potentiator: -2.6

What do the screens show for `NC(=O)c1ccc(N=C2C(=O)Nc3ccc([N+](=O)[O-])cc32)cc1`?
V1R ag counter: 0.3; CHO parental Ca: -11.6; OX1R antag-1: 83.5*; OXTR agonist: 1.1; OX1R antag-2: -8.1; OXTR potentiator: -15.1; OX1R HTRF conf: 63.5*; CHO-K1 HTRF cnt: 71.6*

What do the screens show for `COCC(=O)OCC(=O)Nc1ccc(Cl)cc1[N+](=O)[O-]`?
V1R ag counter: 1.0; CHO parental Ca: -3.0; OX1R antag-1: 98.6*; OXTR agonist: -1.5; OX1R antag-2: 3.9; OXTR potentiator: -3.1; OX1R HTRF conf: 28.0; CHO-K1 HTRF cnt: 50.1*

What do the screens show for `COc1ccc(C(=O)CN2CCN(CCN3C(=O)c4cccc5cccc(c45)C3=O)CC2)cc1`?
V1R ag counter: -1.0; CHO parental Ca: -23.2; OX1R antag-1: 91.2*; OXTR agonist: -0.3; OX1R antag-2: -32.5; OXTR potentiator: -4.4; OX1R HTRF conf: 35.8; CHO-K1 HTRF cnt: 21.3*

What do the screens show for `O=C(Nc1ccc([N+](=O)[O-])c(NC(=O)c2cccnc2)c1)c1cccnc1`?
V1R ag counter: -1.0; CHO parental Ca: -2.9; OX1R antag-1: 8.1; OXTR agonist: 0.9; OX1R antag-2: 0.7; OXTR potentiator: -3.7

Screening data as filed in PubChem.
